Key:
[1] = target: Hepatitis C virus serine protease, NS3/NS4A (Hepatitis C virus, UniProt A3EZI9+D2K2A8, D168A); test: Inhibition of HCV genotype 1a NS3/4A protease D168A mutant expressed in Escherichia coli BL21(DE3) using Ac-DE-Dap(QXL 520)-EE-Abu-psi-[COO]AS-C(5-FAMsp)-NH2 as substrate preincubated for 1 hr followed by substrate addition; set-up: species or system Hepatitis C virus subtype 1a
Method in brief: (§1)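 Enzyme inhibition constants (Ki) were determined against GT1a NS3/4A protease in three forms: wild type, R155K and D168A.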

Hepatitis C virus [2] = test: Selectivity ratio of EC50 for HCV genotype 1b Con1 harboring HCV genotype 1a H77 NS3 D168A mutant infected in human HuH7 cells to EC50 for HCV genotype 1b Con1 harboring HCV genotype 1a H77 wild type NS3 infected in human HuH7 cells; assay type: functional, Hepacivirus hominis, isolate Con1
Hepatitis C virus [3] = test: Antiviral activity against HCV genotype 1b Con1 harboring HCV genotype 1a H77 wild type NS3 infected in human HuH7 cells assessed as inhibition of viral replication after 96 hrs by luciferase reporter gene assay; assay type: functional, organism-based, Hepacivirus hominis; settings: isolate Con1, Huh-7, 96 h
Method in brief: (§2)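 Cell-based replicon antiviral assays against wild-type HCV and the R155K, A156T, D168A and D168V variants. Potency was expressed as EC50.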

Hepatitis C virus [4] = test: Antiviral activity against HCV genotype 1b Con1 harboring HCV genotype 1a H77 NS3 D168A mutant infected in human HuH7 cells assessed as inhibition of viral replication after 96 hrs by luciferase reporter gene assay; assay type: functional, organism-based, Hepacivirus hominis; settings: isolate Con1, Huh-7, 96 h; method in brief: as §2
Hepatitis C virus [5] = test: Antiviral activity against HCV genotype 1b Con1 harboring HCV genotype 1a H77 NS3 A156T mutant infected in human HuH7 cells assessed as inhibition of viral replication after 96 hrs by luciferase reporter gene assay; assay type: functional, organism-based, Hepacivirus hominis; settings: isolate Con1, Huh-7, 96 h; method in brief: as §2
Hepatitis C virus [6] = test: Antiviral activity against HCV genotype 1b Con1 harboring HCV genotype 1a H77 NS3 D168V mutant infected in human HuH7 cells assessed as inhibition of viral replication after 96 hrs by luciferase reporter gene assay; assay type: functional, organism-based, Hepacivirus hominis; settings: isolate Con1, Huh-7, 96 h; method in brief: as §2
Hepatitis C virus [7] = test: Selectivity ratio of EC50 for HCV genotype 1b Con1 harboring HCV genotype 1a H77 NS3 A156T mutant infected in human HuH7 cells to EC50 for HCV genotype 1b Con1 harboring HCV genotype 1a H77 wild type NS3 infected in human HuH7 cells; assay type: functional, Hepacivirus hominis, isolate Con1
[8] = target: Hepatitis C virus serine protease, NS3/NS4A (Hepatitis C virus, UniProt A3EZI9+D2K2A8, R155K); test: Inhibition of HCV genotype 1a NS3/4A protease R155K mutant expressed in Escherichia coli BL21(DE3) using Ac-DE-Dap(QXL 520)-EE-Abu-psi-[COO]AS-C(5-FAMsp)-NH2 as substrate preincubated for 1 hr followed by substrate addition; set-up: species or system Hepatitis C virus subtype 1a; method in brief: as §1
Hepatitis C virus [9] = test: Selectivity ratio of EC50 for HCV genotype 1b Con1 harboring HCV genotype 1a H77 NS3 D168V mutant infected in human HuH7 cells to EC50 for HCV genotype 1b Con1 harboring HCV genotype 1a H77 wild type NS3 infected in human HuH7 cells; assay type: functional, Hepacivirus hominis, isolate Con1
Hepatitis C virus [10] = test: Antiviral activity against HCV genotype 1b Con1 harboring HCV genotype 1a H77 NS3 R155K mutant infected in human HuH7 cells assessed as inhibition of viral replication after 96 hrs by luciferase reporter gene assay; assay type: functional, organism-based, Hepacivirus hominis; settings: isolate Con1, Huh-7, 96 h; method in brief: as §2
[11] = target: Hepatitis C virus serine protease, NS3/NS4A (Hepatitis C virus, UniProt A3EZI9+D2K2A8); test: Inhibition of wild type HCV genotype 1a NS3/4A protease expressed in Escherichia coli BL21(DE3) using Ac-DE-Dap(QXL 520)-EE-Abu-psi-[COO]AS-C(5-FAMsp)-NH2 as substrate preincubated for 1 hr followed by substrate addition; set-up: species or system Hepatitis C virus subtype 1a; method in brief: as §1
Hepatitis C virus [12] = test: Selectivity ratio of EC50 for HCV genotype 1b Con1 harboring HCV genotype 1a H77 NS3 R155K mutant infected in human HuH7 cells to EC50 for HCV genotype 1b Con1 harboring HCV genotype 1a H77 wild type NS3 infected in human HuH7 cells; assay type: functional, Hepacivirus hominis, isolate Con1

Row | Structure (SMILES) | Ki [1] | Ratio EC50 (Hepatitis C virus [2]) | EC50 (Hepatitis C virus [3]) | EC50 (Hepatitis C virus [4]) | EC50 (Hepatitis C virus [5]) | EC50 (Hepatitis C virus [6]) | Ratio EC50 (Hepatitis C virus [7]) | Ki [8] | Ratio EC50 (Hepatitis C virus [9]) | EC50 (Hepatitis C virus [10]) | Ki [11] | Ratio EC50 (Hepatitis C virus [12])
1 | C=C[C@@H]1C[C@]1(NC(=O)[C@@H]1C[C@@H](Oc2nc3cc(OC)ccc3nc2Cl)CN1C(=O)[C@@H](NC(=O)OC(C)(C)C)C(C)(C)C)C(=O)NS(=O)(=O)C1(C)CC1 | 119 nM | 4.8 | 6.3 nM | 30 nM | 100 nM | 12 nM | 16 | 3.8 nM | 1.9 | 10 nM | 6.1 nM | 1.6
2 | C=C[C@@H]1C[C@]1(NC(=O)[C@@H]1C[C@@H](Oc2nc3cc(OC)ccc3nc2C)CN1C(=O)[C@@H](NC(=O)OC1CCCC1)C(C)(C)C)C(=O)NS(=O)(=O)C1(C)CC1 | 140 nM | 10 | 4.5 nM | 45 nM | 87 nM | 59 nM | 19 | 10 nM | 13 | 28 nM | 7.1 nM | 6.2
3 | C=C[C@@H]1C[C@]1(NC(=O)[C@@H]1C[C@@H](Oc2nc3cc(OC)ccc3nc2Cl)CN1C(=O)[C@@H](NC(=O)OC(C)(C)C)C(C)(C)C)C(=O)NS(=O)(=O)C1CC1 | 128 nM | 5.8 | 6.6 nM | 38 nM | 107 nM | 12 nM | 16 | 2.2 nM | 1.8 | 10 nM | 7.8 nM | 1.5
4 | C=C[C@@H]1C[C@]1(NC(=O)[C@@H]1C[C@@H](Oc2nc3cc(OC)ccc3nc2C(F)(F)F)CN1C(=O)[C@@H](NC(=O)OC(C)(C)C)C(C)(C)C)C(=O)NS(=O)(=O)C1CC1 | 723 nM |  |  |  |  |  |  | 24 nM |  |  | 87 nM | 
5 | C=C[C@@H]1C[C@]1(NC(=O)[C@@H]1C[C@@H](Oc2nc3cc(OC)ccc3nc2C(F)(F)F)CN1C(=O)[C@@H](NC(=O)OC(C)(C)C)C(C)(C)C)C(=O)NS(=O)(=O)C1(C)CC1 | 513 nM |  |  |  |  |  |  | 12 nM |  |  | 46 nM | 
6 | C=C[C@@H]1C[C@]1(NC(=O)[C@@H]1C[C@@H](Oc2nc3cc(OC)ccc3nc2C)CN1C(=O)[C@@H](NC(=O)OC(C)(C)C)C(C)(C)C)C(=O)NS(=O)(=O)C1(C)CC1 | 265 nM |  |  |  |  |  |  | 14 nM |  |  | 14 nM | 
7 | C=C[C@@H]1C[C@]1(NC(=O)[C@@H]1C[C@@H](Oc2nc3cc(OC)ccc3nc2C(C)C)CN1C(=O)[C@@H](NC(=O)OC1CCCC1)C(C)(C)C)C(=O)NS(=O)(=O)C1(C)CC1 | 1000 nM |  |  |  |  |  |  | 43 nM |  |  | 21 nM | 
8 | C=C[C@@H]1C[C@]1(NC(=O)[C@@H]1C[C@@H](Oc2nc3cc(OC)ccc3nc2C(C)C)CN1C(=O)[C@@H](NC(=O)OC1CCCC1)C(C)(C)C)C(=O)NS(=O)(=O)C1CC1 | 985 nM |  |  |  |  |  |  | 55 nM |  |  | 17 nM | 
9 | C=C[C@@H]1C[C@]1(NC(=O)[C@@H]1C[C@@H](Oc2nc3cc(OC)ccc3nc2C(C)C)CN1C(=O)[C@@H](NC(=O)OC(C)(C)C)C(C)(C)C)C(=O)NS(=O)(=O)C1(C)CC1 | 1180 nM |  |  |  |  |  |  | 27 nM |  |  | 29 nM | 
10 | C=C[C@@H]1C[C@]1(NC(=O)[C@@H]1C[C@@H](Oc2nc3cc(OC)ccc3nc2Cl)CN1C(=O)[C@@H](NC(=O)OC1CCCC1)C(C)(C)C)C(=O)NS(=O)(=O)C1(C)CC1 | 51 nM | 8.1 | 3.1 nM | 25 nM | 163 nM | 23 nM | 53 | 5.2 nM | 7.4 | 27 nM | 3.9 nM | 8.7
11 | C=C[C@@H]1C[C@]1(NC(=O)[C@@H]1C[C@@H](Oc2nc3cc(OC)ccc3nc2C(F)(F)F)CN1C(=O)[C@@H](NC(=O)OC1CCCC1)C(C)(C)C)C(=O)NS(=O)(=O)C1(C)CC1 | 516 nM |  |  |  |  |  |  | 22 nM |  |  | 22 nM | 
12 | C=C[C@@H]1C[C@]1(NC(=O)[C@@H]1C[C@@H](Oc2nc3cc(OC)ccc3nc2CC)CN1C(=O)[C@@H](NC(=O)OC(C)(C)C)C(C)(C)C)C(=O)NS(=O)(=O)C1(C)CC1 | 385 nM |  |  |  |  |  |  | 14 nM |  |  | 16 nM | 
13 | C=C[C@@H]1C[C@]1(NC(=O)[C@@H]1C[C@@H](Oc2nc3cc(OC)ccc3nc2CC)CN1C(=O)[C@@H](NC(=O)OC1CCCC1)C(C)(C)C)C(=O)NS(=O)(=O)C1(C)CC1 | 145 nM |  |  |  |  |  |  | 13 nM |  |  | 6.9 nM | 
14 | C=C[C@@H]1C[C@]1(NC(=O)[C@@H]1C[C@@H]2CN1C(=O)[C@H](C(C)(C)C)NC(=O)O[C@@H]1C[C@H]1CCCCCc1nc3ccc(OC)cc3nc1O2)C(=O)NS(=O)(=O)C1(C)CC1 |  |  | 0.12 nM | 11 nM | 200 nM | 5.3 nM |  |  |  | 1.9 nM |  | 
15 | C=C[C@@H]1C[C@]1(NC(=O)[C@@H]1C[C@@H](Oc2nc3cc(OC)ccc3nc2C(C)C)CN1C(=O)[C@@H](NC(=O)OC(C)(C)C)C(C)(C)C)C(=O)NS(=O)(=O)C1CC1 | 1090 nM |  |  |  |  |  |  | 49 nM |  |  | 32 nM | 
16 | CCc1nc2ccc(OC)cc2nc1O[C@@H]1C[C@H]2C(=O)N[C@]3(C(=O)NS(=O)(=O)C4CC4)C[C@H]3/C=C\CCCCC[C@H](NC(=O)OC(C)(C)C)C(=O)N2C1 | 91 nM | 19 |  |  |  |  | 29 | 3.1 nM | 28 |  | 2 nM | 5.5
17 | C=C[C@@H]1C[C@]1(NC(=O)[C@@H]1C[C@@H](Oc2nc3cc(OC)ccc3nc2C)CN1C(=O)[C@@H](NC(=O)OC(C)(C)C)C(C)(C)C)C(=O)NS(=O)(=O)C1CC1 | 290 nM |  |  |  |  |  |  | 8.5 nM |  |  | 18 nM | 
18 | C=C[C@@H]1C[C@]1(NC(=O)[C@@H]1C[C@@H](Oc2nc3cc(OC)ccc3nc2CC)CN1C(=O)[C@@H](NC(=O)OC1CCCC1)C(C)(C)C)C(=O)NS(=O)(=O)C1CC1 | 350 nM |  |  |  |  |  |  | 15 nM |  |  | 9.8 nM | 
19 | C=C[C@@H]1C[C@]1(NC(=O)[C@@H]1C[C@@H](Oc2nc3cc(OC)ccc3nc2C(F)(F)F)CN1C(=O)[C@@H](NC(=O)OC1CCCC1)C(C)(C)C)C(=O)NS(=O)(=O)C1CC1 | 703 nM |  |  |  |  |  |  | 26 nM |  |  | 34 nM | 

— ChEMBL document CHEMBL4196119, “Quinoxaline-Based Linear HCV NS3/4A Protease Inhibitors Exhibit Potent Activity against Drug Resistant Variants” (ACS Med Chem Lett, 2018)
